# A selection: hits, their analogues and other compounds. The true share with any hit is near 1.6%.
# Platelet DG rel – modulates dense granule release in human platelets | human platelet-rich plasma, SFLLRN dense granule ATP release, luminescence | inhibition, %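 (compounds screened at 7.5 µM in platelet-rich plasma)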 | hit rate 0.22% among 300,000 | AID 1663;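 active = mean replicate score, as percent of positive control, at or above 50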
# TRAIL sens C8 – caspase-8 TRAIL sensitization. inhibition (viability loss, TRAIL sensitization), % at 10 µM. NB7+C8 cells + TRAIL, ATPlite viability luminescence. hit rate 1% among 360,000;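 active = compounds causing at least 50% loss of cell viability in the single-dose screen, relative to plate controls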
# FLuc inhib CS – Photinus pyralis luciferase inhibition counter-screen; inhibition, % at 10 µM; hit rate 1.5% among 200,000; P08659; ATPLite firefly luciferase biochemical luminescence, 10 min;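 active = inhibition above about 50% when tested at 10 µM, limit read from the data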
# Target sequence (P08659 whole entry, looked up): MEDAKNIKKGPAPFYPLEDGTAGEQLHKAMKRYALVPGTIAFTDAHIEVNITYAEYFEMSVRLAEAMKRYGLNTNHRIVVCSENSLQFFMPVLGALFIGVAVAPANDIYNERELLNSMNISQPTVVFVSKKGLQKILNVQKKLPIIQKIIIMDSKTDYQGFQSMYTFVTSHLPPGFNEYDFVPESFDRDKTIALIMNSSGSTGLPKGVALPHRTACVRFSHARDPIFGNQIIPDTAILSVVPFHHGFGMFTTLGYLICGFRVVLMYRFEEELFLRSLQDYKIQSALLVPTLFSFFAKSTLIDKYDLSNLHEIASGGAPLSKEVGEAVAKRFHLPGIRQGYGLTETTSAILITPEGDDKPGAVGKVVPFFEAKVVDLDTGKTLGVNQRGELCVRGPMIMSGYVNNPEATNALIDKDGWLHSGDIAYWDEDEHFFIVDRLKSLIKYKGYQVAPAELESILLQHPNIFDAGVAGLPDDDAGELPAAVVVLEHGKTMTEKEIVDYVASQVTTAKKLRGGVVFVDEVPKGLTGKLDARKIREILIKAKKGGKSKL
# FLuc act counter – firefly luciferase counter-screen for stimulation assays | P08659 | ATPlite luciferase biochemical, luminescence, 10 min; 0 = ATP-free wells, 1 = DMSO control | activation factor at 10 µM | 200,000 tested, under 10 active | AID 1027;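 active = luciferase activation factor, scaled between plate controls, of at least 2 with compound at 10 µM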
#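 Material: Luciferase/luciferin reagent mix | Doses: Test compounds dosed from 2 mM stocks in 100% DMSO | Timing: 10 min incubation after luciferase reagent addition, room temperature | Measured by: Luminescence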
# PPC-1+TRAIL kill – compounds killing PPC-1 cancer cells with TRAIL present (potentiator screen, no TRAIL-free arm); PPC-1 cells + TRAIL, ATPLite viability luminescence; cell killing (% activity), % at 4 µM or 5 µM; hit rate 0.41% among 220,000;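 active = cell killing above 50% in the first pass at 4 µM, then a duplicate retest at 5 µM averaging 50% or more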;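 note: plate controls were cells with TRAIL plus DMSO for no effect and medium-only wells lacking cells for full effect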
# Numbers without * were called inactive; nt = not tested or not shown.
SMILES,Platelet DG rel,TRAIL sens C8,FLuc inhib CS,FLuc act counter,PPC-1+TRAIL kill
Cc1cc(N)n2ncc(-c3ccc(F)cc3)c2n1,0,7,7,0.9,22
COC(=O)c1c[nH]c2c1-c1cc(C(=O)OCc3ccccc3)n(S(=O)(=O)c3ccc(C)cc3)c1C(=O)C2=O,nt,70*,nt,nt,nt
COc1ccc(N=C(C)C2=C(O)CSC2=O)cc1,-1,-7,0,1,22
CCN(C)C1CN(Cc2cn(Cc3ccc(F)cc3)nn2)S(=O)(=O)C1 (stereo not drawn),nt,-5,nt,nt,nt
COc1ccc2c(c1)OC/C(=C/c1cccs1)C2=O,5,41,87*,0.1,30
COc1ccc(-c2nn(-c3ccccc3)cc2/C=N/NC(=O)c2ccc(Br)o2)cc1,5,69*,-4,1,15
COc1cc(OC)cc(C(=O)O/N=C(\N)c2ccccn2)c1,13,31,nt,nt,10
O=C(Oc1ccc2c(c1)OCC2=O)c1ccccc1,7,14,21,0.8,44
CCOc1cccc2sc(N(CCCN(C)C)C(=O)c3ccc(S(=O)(=O)N(C)Cc4ccccc4)cc3)nc12,12,51*,nt,nt,nt
O=C(N/N=C/c1cccs1)c1ccccn1,18,9,51*,0.5,5
O=C(Nc1ccc(Cl)cc1Cl)c1ccc2c(c1)OCCO2,nt,53*,nt,nt,nt
Cc1ncsc1C(=O)Nc1nc2c(s1)CC(C)CC2 (stereo not drawn),23,35,58*,0.4,40
CCOC(=O)c1c(NC(=O)/C=C/c2ccc3c(c2)OCO3)sc(C)c1C,nt,nt,3,1,-2
CN1C(=O)[C@H]2[C@@H](c3ccc(C(F)(F)F)cc3)N[C@]3(CCCN(Cc4ccc(C(F)(F)F)cc4)C3=O)[C@H]2C1=O,nt,16,nt,nt,nt
COCCNC(=O)C1(C)CCCN(C(=O)c2cccc(OC(F)(F)F)c2)C1 (stereo not drawn),nt,-14,nt,nt,nt
COc1ccc(/C(N)=N/OC(=O)c2ccc3c(c2)OCO3)cc1,-4,12,69*,0.3,20
N/C(=N\OC(=O)c1ccccc1[N+](=O)[O-])c1ccccn1,30,26,69*,0.3,nt
COc1ccc(NC(=O)c2cc(-c3cccnc3)nc3ccc(C)cc23)cc1OC,nt,11,2,1,3
Clc1ccc(-c2csc(=Nc3cccnc3)n2CCCn2ccnc2)cc1Cl,-7,2,-3,1,17
CC(N)c1csc(Nc2cc(Oc3ccccc3)ncn2)n1 (stereo not drawn),nt,-1,nt,nt,nt
O=C(Nc1ccc(N2CCOCC2)cc1)c1nc2ccccc2s1,88*,16,nt,nt,33
CCc1nc2ccc(C(=O)NCc3cccs3)cn2c1N(CC)Cc1cccc(Br)c1,nt,18,nt,nt,nt
CCN(CC)c1ccc(N=Cc2ccc([N+](=O)[O-])o2)cc1,5,3,34,0.7,53*
CC(C)(C)C(=O)Nc1ccccc1C(=O)OCC(=O)c1ccc2c(c1)OCCO2,-1,2,22,0.8,10
O=C(Nc1cnn(C23CC4CC(CC(C4)C2)C3)c1)c1cnn2cccnc12,0,31,67*,0.3,30
SMILES,Platelet DG rel,TRAIL sens C8,FLuc inhib CS,FLuc act counter,PPC-1+TRAIL kill
O=C(CSCc1c(Cl)cccc1Cl)NCc1ccco1,83*,-1,-5,1,12
O=c1[nH]c(CCl)nc2cc(-c3ccc(F)cc3)sc12,-18,81*,nt,nt,nt
Cc1c(Cl)ccc2c(C(N)=O)cc(-c3ccccn3)nc12,22,-10,-4,1,8
CNc1nc2c3ccccc3n(C(C)=O)c2s1,50*,-1,2,1,12
CC1CC(=O)NN=C1c1ccc(N(C)C)c([N+](=O)[O-])c1 (stereo not drawn),82*,-17,0,1,-14
COc1ccc2cc1Oc1ccc(cc1)C[C@H]1c3c(cc(OC)c4c3Oc3c(ccc5c3[C@H](C2)N(C)CC5)O4)CCN1C,nt,88*,nt,nt,nt
CCOC(=O)/C(=C\c1cccnc1)C(=O)c1cc(C(C)=O)c(Nc2ccccc2)s1,-8,94*,-5,1.1,12
CCc1ccc2c(F)cccc2n1,nt,-10,nt,nt,nt
CN(C)c1ccc(N/C=C/C(=O)c2ccc(F)cc2)cc1,95*,30,58*,0.4,13
O=C(Nc1ccc(NC(=O)C2CC2)cn1)c1ccccc1,22,50*,nt,nt,nt
COc1ccc(CC(N)c2csc(NC(=O)c3cc(C(C)(C)C)nn3Cc3ccccc3)n2)cc1 (stereo not drawn),nt,50*,nt,nt,nt
CC(=O)NC(=S)Nc1sc2c(c1C#N)CCCCC2,10,15,72*,0.3,25
O=c1c(=O)n(CCO)n(CCO)c(=O)n1CCO,nt,-3,nt,nt,nt
Cc1nc2nc(C)n(CCN3CCOCC3)c(=O)c2c(-c2cccc([N+](=O)[O-])c2)c1C(=O)CCCCCCCCCCN1CCC(c2ccccc2)(c2ccccc2)CC1,nt,92*,nt,nt,nt
Cn1c(N/N=C/c2cc3ccccc3nc2Cl)nc2ccccc21,60*,88*,96*,0,2
CCOC(=O)c1cnc2c(Cl)c(Cl)ccc2c1N1CCN(C)CC1,2,59*,-2,1,8
O=C(C[C@H]1C[C@H](C(=O)N2CCCCC2)[C@@]2(CCc3ccccc3)c3[nH]c4ccc(Cl)cc4c3CCN2C1=O)NCCC1=CCCCC1,nt,55*,nt,nt,nt
Cc1occc1C(=O)N/N=C/c1ccc(N(C)C)cc1,78*,31,nt,nt,18
CC1Nc2ncnc(N3CCc4ccccc4C3)c2N(Cc2ccccc2)C1=O (stereo not drawn),nt,13,nt,nt,nt
COC(=O)[C@]12CCCCC=C1N(Cc1ccco1)C(=O)[C@H](CC(=O)NCC13CC4CC(CC(C4)C1)C3)C2,nt,-3,nt,nt,nt
CC(=O)Nc1ccc(NC(=O)COc2ccc(Cl)cc2Cl)cc1,-6,5,nt,nt,nt
Cn1nc(C(C)(C)C)cc1C(=O)N1CCCCC1c1cc(C(=O)NCc2ccc(F)cc2)no1 (stereo not drawn),nt,13,nt,nt,nt
c1ccc2c(Nc3nnc(-c4ccncc4)s3)cccc2c1,12,30,52*,0.5,18
O=C1/C(=C\c2cccs2)Sc2ccc3ccccc3c21,14,37,54*,0.5,12
CN(C)S(=O)(=O)c1ccc(C(=O)Nc2nnc(SCC(=O)NCC3CCCO3)s2)cc1 (stereo not drawn),-10,55*,nt,nt,nt
SMILES,Platelet DG rel,TRAIL sens C8,FLuc inhib CS,FLuc act counter,PPC-1+TRAIL kill
CCCCN1C(=O)C(CC(=O)NCC2CCCCC2)CC(C(=O)N2CCCCCC2)=C1C (stereo not drawn),nt,11,nt,nt,nt
CCOC(=O)CC(=O)CSc1nc2ccc(C)cc2cc1C#N,nt,4,4,1,14
COc1ccc(/C=C2\CCCC3C2=NN(C(=O)CSc2ncn[nH]2)C3c2ccc(OC)cc2)cc1 (stereo not drawn),-6,21,-5,1,-6
O=C(Nc1ccccc1C(=O)N/N=C/c1ccccc1)c1ccco1,17,48,nt,nt,nt
COc1ccccc1N/C=C/c1onc(C)c1[N+](=O)[O-],64*,47,59*,0.4,33
Cc1cccc(C)c1NC(=O)C1(C)CN(S(C)(=O)=O)CC(=O)N1CCCn1ccnc1 (stereo not drawn),nt,3,nt,nt,nt
CC1(C(=O)NS(=O)(=O)c2ccc3c(c2)CCO3)CCN1C(=O)Cc1ccc(-c2ccccc2)cc1 (stereo not drawn),nt,5,nt,nt,nt
COc1cc(NC(=O)c2ccccc2)ccc1NC(=O)c1cc2ccccc2o1,-7,8,nt,nt,nt
COC(=O)c1ccc(-n2c(C)cc(C(=O)CCl)c2C)cc1,-2,-17,-1,1,6
CCOC(=O)CSc1nnc(-c2ccc(Cl)cc2Cl)o1,1,13,56*,0.4,21
CCOc1ccc(NC(=O)c2cnsn2)cc1,nt,29,61*,0.4,-7

# Screens from PubChem.
